Source: ChEMBL document CHEMBL1641417, “Cytotoxicity and topoisomerase I/II inhibition of glycosylated 2-phenyl-indoles, 2-phenyl-benzo[b]thiophenes and 2-phenyl-benzo[b]furans” (Bioorg Med Chem, 2011)
Calls of active or inactive are those of the source. No cut-off for these calls is given here.

How the values were obtained:
[1] = test system: HepG2; experiment: Cytotoxicity against human HepG2 cells assessed as cell viability at 25 uM after 72 hrs by MTS assay; conditions: HepG2, 72 h
[2] = Cytotoxicity against human CRL7761 cells after 3 days by MTS assay; format: cell-based; conditions: 72 h
Outline: (§1)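 Non-tumour cells were CRL-7761 human skin, Vero monkey kidney (DMEM high glucose, 5% FBS, 10 mM HEPES) and NIH/3T3 mouse (DMEM, 10% calf serum). Cells were seeded, left 24 h, then switched to serum-free DMEM-F12 with albumin, transferrin and insulin, with or without compound. Exposure was 3 days at 37 °C.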

[3] = test system: HT-29; experiment: Cytotoxicity against human HT-29 cells assessed as cell viability at 20 uM after 24 hrs by MTS assay; format: functional; conditions: HT-29, 24 h, read-out: Activity
[4] = test system: HT-29; experiment: Cytotoxicity against human HT-29 cells assessed as cell viability at 25 uM after 72 hrs by MTS assay; conditions: HT-29, 72 h
[5] = biological target: T1, DNA topoisomerase 1 (Homo sapiens) (UniProt P11387); experiment: Inhibition of human recombinant DNA topoisomerase 1-mediated DNA cleavage assessed as decrease in relaxation of supercoiled plasmid substrate DNA at 5 uM after 30 mins by agarose gel electrophoresis
T1 sequence (whole entry): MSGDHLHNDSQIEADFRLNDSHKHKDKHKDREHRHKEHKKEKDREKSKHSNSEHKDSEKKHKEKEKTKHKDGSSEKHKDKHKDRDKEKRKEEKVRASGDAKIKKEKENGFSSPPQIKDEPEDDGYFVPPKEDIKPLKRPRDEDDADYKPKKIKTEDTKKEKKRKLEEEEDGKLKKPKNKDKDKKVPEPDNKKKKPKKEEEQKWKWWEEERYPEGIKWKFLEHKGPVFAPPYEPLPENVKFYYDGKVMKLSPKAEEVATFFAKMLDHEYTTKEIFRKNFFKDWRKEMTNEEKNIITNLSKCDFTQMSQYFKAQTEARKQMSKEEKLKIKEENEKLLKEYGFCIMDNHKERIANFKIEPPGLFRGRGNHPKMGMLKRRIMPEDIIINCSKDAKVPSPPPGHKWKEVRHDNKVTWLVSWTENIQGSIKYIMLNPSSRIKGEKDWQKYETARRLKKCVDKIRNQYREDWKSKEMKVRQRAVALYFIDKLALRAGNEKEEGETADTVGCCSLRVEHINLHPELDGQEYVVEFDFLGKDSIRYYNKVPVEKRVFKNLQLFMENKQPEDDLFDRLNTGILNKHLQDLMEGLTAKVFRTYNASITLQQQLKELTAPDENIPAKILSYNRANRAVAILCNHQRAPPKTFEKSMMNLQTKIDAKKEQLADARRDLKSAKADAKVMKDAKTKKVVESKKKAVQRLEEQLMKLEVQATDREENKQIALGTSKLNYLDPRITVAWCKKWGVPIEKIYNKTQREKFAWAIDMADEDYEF

[6] = test system: MCF7; experiment: Cytotoxicity against human MCF7 cells assessed as cell viability at 20 uM after 72 hrs by MTS assay; conditions: MCF7, 72 h, read-out: Activity
[7] = test system: HepG2; experiment: Cytotoxicity against human HepG2 cells assessed as cell viability at 16 uM after 72 hrs by MTS assay; conditions: HepG2, 72 h, read-out: Activity
[8] = Cytotoxicity against mouse NIH/3T3 cells after 3 days by MTS assay; format: cell-based; conditions: NIH3T3, 72 h
Outline: as §1

[9] = test system: Vero; experiment: Cytotoxicity against african green monkey Vero cells after 3 days by MTS assay; format: cell-based; conditions: Chlorocebus sabaeus, 72 h
Outline: as §1

[10] = biological target: DNA topoisomerase 2-alpha (Homo sapiens) (UniProt P11388); experiment: Inhibition of human recombinant DNA topoisomerase 2alpha-mediated DNA cleavage assessed as decrease in relaxation of supercoiled plasmid substrate DNA at 20 uM after 30 mins by agarose gel electrophoresis
[11] = test system: HT-29; experiment: Cytotoxicity against human HT-29 cells after 72 hrs by MTS assay; conditions: HT-29, 72 h
[12] = test system: HepG2; experiment: Cytotoxicity against human HepG2 cells after 72 hrs by MTS assay; conditions: HepG2, 72 h
[13] = test system: MCF7; experiment: Cytotoxicity against human MCF7 cells after 72 hrs by MTS assay; conditions: MCF7, 72 h
[14] = test system: HT-29; experiment: Cytotoxicity against human HT-29 cells at 25 uM after 72 hrs by MTS assay
[15] = test system: Nucleic Acid; experiment: Binding affinity to DNA by ethidium bromide staining-based FID assay; set-up: concentration or dose not given beside the values
[16] = biological target: T1, DNA topoisomerase 1 (Homo sapiens); experiment: Induction of poisoning activity in human recombinant DNA topoisomerase 1 assessed as enhancement of in relaxation of supercoiled plasmid substrate DNA at 100 uM after 30 mins by agarose gel electrophoresis
Outline: (§2)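 In the topo I cleavage (poison) assay, the relaxation format was used with 6 units of enzyme for 30 min at 37 °C. Reactions were stopped with SDS, digested with proteinase K and CIA-extracted. DNA was run on 1% agarose with and without ethidium bromide. Poisoning was scored by the presence of the nicked open-circular band, referenced to camptothecin.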

[17] = biological target: DNA topoisomerase 2-alpha (Homo sapiens) (UniProt P11388); experiment: Inhibition of human recombinant DNA topoisomerase 2alpha-mediated DNA cleavage assessed as decrease in relaxation of supercoiled plasmid substrate DNA at 100 uM after 30 mins by agarose gel electrophoresis
[18] = biological target: DNA topoisomerase 2-alpha (Homo sapiens) (UniProt P11388); experiment: Induction of poisoning activity in human recombinant DNA topoisomerase 2alpha assessed as enhancement of in relaxation of supercoiled plasmid substrate DNA at 100 uM after 30 mins by agarose gel electrophoresis
Outline: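 For topo IIα cleavage, 0.25 µg supercoiled pRYG was incubated with 4 units of human topoisomerase IIα (p170) in Tris buffer with 2 mM ATP and 10 mM MgCl2 for 30 min at 37 °C. Workup was SDS stop, proteinase K, extraction and agarose electrophoresis. Poisoning was judged by appearance of a linear DNA band.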

[19] = test system: HepG2; experiment: Cytotoxicity against human HepG2 cells at 25 uM after 72 hrs by MTS assay
[20] = test system: MCF7; experiment: Cytotoxicity against human MCF7 cells at 25 uM after 72 hrs by MTS assay
[21] = biological target: T1, DNA topoisomerase 1 (Homo sapiens); experiment: Inhibition of human recombinant DNA topoisomerase 1-mediated DNA cleavage assessed as decrease in relaxation of supercoiled plasmid substrate DNA at 100 uM after 30 mins by agarose gel electrophoresis
[22] = test system: HepG2; experiment: Cytotoxicity against human HepG2 cells assessed as cell viability at 25 uM after 24 hrs by MTS assay; format: functional; conditions: HepG2, 24 h, read-out: Activity
[23] = biological target: T1, DNA topoisomerase 1 (Homo sapiens); experiment: Inhibition of human recombinant DNA topoisomerase 1-mediated DNA cleavage assessed as decrease in relaxation of supercoiled plasmid substrate DNA at 40 uM after 30 mins by agarose gel electrophoresis
[24] = test system: MCF7; experiment: Cytotoxicity against human MCF7 cells assessed as cell viability at 25 uM after 72 hrs by MTS assay; conditions: MCF7, 72 h
[25] = test system: HT-29; experiment: Cytotoxicity against human HT-29 cells assessed as cell viability at 100 uM after 72 hrs by MTS assay; conditions: HT-29, 72 h
[26] = test system: MCF7; experiment: Cytotoxicity against human MCF7 cells assessed as cell viability at 100 uM after 72 hrs by MTS assay; conditions: MCF7, 72 h
[27] = test system: HepG2; experiment: Cytotoxicity against human HepG2 cells assessed as cell viability at 100 uM after 72 hrs by MTS assay; conditions: HepG2, 72 h
[28] = biological target: DNA topoisomerase 2-alpha (Homo sapiens) (UniProt P11388); experiment: Inhibition of human recombinant DNA topoisomerase 2alpha-mediated DNA cleavage assessed as decrease in relaxation of supercoiled plasmid substrate DNA at 40 uM after 30 mins by agarose gel electrophoresis
[29] = biological target: T1, DNA topoisomerase 1 (Homo sapiens); experiment: Induction of poisoning activity in human recombinant DNA topoisomerase 1 assessed as enhancement of in relaxation of supercoiled plasmid substrate DNA at 25 to 50 uM after 30 mins by agarose gel electrophoresis
Outline: as §2

[30] = biological target: T1, DNA topoisomerase 1 (Homo sapiens); experiment: Induction of poisoning activity in human recombinant DNA topoisomerase 1 assessed as enhancement of in relaxation of supercoiled plasmid substrate DNA at 75 to 100 uM after 30 mins by agarose gel electrophoresis
Outline: as §2

Chain of DNA topoisomerase 2-alpha (Homo sapiens) (P11388 whole entry): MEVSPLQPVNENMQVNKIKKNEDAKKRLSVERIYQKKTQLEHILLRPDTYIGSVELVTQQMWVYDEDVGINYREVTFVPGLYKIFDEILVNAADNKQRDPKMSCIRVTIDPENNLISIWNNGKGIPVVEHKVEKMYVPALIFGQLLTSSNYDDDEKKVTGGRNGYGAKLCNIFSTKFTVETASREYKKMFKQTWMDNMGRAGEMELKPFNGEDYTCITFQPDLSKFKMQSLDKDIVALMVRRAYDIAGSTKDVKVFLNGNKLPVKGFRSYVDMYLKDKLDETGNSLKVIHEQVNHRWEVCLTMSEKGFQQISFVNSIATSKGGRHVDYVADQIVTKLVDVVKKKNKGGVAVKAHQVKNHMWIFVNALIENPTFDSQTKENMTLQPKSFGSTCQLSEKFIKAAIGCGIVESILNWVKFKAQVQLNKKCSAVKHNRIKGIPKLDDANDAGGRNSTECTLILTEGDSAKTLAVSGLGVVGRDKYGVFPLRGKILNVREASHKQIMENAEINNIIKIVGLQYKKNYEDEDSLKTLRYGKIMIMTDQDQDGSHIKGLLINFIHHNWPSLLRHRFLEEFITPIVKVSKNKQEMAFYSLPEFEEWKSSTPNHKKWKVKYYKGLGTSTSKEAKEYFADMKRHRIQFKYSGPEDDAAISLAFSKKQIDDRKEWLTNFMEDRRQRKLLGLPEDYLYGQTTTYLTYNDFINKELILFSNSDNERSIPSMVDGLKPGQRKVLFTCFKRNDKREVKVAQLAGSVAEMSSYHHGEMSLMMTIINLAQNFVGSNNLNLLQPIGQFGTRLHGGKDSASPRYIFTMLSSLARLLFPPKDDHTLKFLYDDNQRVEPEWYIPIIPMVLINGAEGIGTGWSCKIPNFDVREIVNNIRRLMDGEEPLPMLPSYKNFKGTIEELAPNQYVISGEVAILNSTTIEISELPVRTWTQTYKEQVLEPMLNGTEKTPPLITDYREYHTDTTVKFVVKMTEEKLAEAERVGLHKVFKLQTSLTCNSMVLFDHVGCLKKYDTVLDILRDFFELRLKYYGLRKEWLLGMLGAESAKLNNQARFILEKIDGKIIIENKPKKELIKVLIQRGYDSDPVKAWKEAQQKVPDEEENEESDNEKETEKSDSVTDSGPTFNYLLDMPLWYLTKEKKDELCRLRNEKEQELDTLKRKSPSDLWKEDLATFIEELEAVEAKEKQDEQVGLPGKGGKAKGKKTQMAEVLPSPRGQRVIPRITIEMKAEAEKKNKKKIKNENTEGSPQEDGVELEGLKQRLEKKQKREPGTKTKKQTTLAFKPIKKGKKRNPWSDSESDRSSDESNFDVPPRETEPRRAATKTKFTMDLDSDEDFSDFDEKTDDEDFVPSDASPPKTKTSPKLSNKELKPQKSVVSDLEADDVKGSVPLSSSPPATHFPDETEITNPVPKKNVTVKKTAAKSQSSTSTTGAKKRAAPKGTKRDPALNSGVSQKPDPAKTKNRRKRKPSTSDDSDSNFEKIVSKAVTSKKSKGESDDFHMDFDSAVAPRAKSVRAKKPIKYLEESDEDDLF

| SMILES | IC50 [2] [µM] | viability at 25 µM [4] [%] | IC50 [8] [µM] | IC50 [9] [µM] | inhibition [10] | IC50 [11] [µM] | IC50 [12] [µM] | IC50 [13] [µM] | Activity [14] [%] | Activity [15] [%] | Activity [16] | inhibition [17] [%] | Activity [18] | Activity [19] [%] | Activity [20] [%] | inhibition [21] [%] | viability at 25 µM [22] [%] | inhibition [23] | viability at 25 µM [24] [%] | inhibition [28] | other results |
| --- | --- | --- | --- | --- | --- | --- | --- | --- | --- | --- | --- | --- | --- | --- | --- | --- | --- | --- | --- | --- | --- |
| COc1cccc2c1C(=O)c1c(O)c3c(c(O)c1C2=O)C[C@@](O)(C(C)=O)C[C@@H]3O[C@H]1C[C@H](N)[C@H](O)[C@H](C)O1 [DAUNORUBICIN] | 10.5 | 11 | 1.8 | 2.5 | inactive | 0.4 | 0.7 | 5.5 |  |  |  |  |  |  |  |  |  |  |  |  | viability at 25 µM [1]: 2%; viability at 20 µM [3]: 11%; inhibition [5]: Active; viability at 20 µM [6]: 2%; viability at 16 µM [7]: 2% |
| C[C@@H]1O[C@@H](OCC#Cc2c(-c3ccccc3)oc3ccccc23)C[C@H](N)[C@@H]1O | 16.7 | < 1 | 4.8 | 5.7 | inactive | 5.2 | 3.2 | 6.6 | 100 | 62 | inactive | 6.5 | inactive | 100 | 100 | 77.8 | < 1 | inactive | < 1 |  |  |
| Ic1c(-c2ccccc2)sc2ccccc12 |  |  |  |  |  |  |  |  |  |  | inactive |  | inactive |  |  |  |  |  |  |  | viability at 100 µM [25]: 89%; viability at 100 µM [26]: 111%; viability at 100 µM [27]: 87% |
| Cc1ccc(S(=O)(=O)n2c(-c3ccccc3)c(C#CCO[C@H]3CC[C@H](N)[C@H](C)O3)c3ccccc32)cc1 | 17.5 | < 1 | 4.9 | 10.1 | inactive | 5.4 | 9.5 | 5.1 | 100 | 38.6 | inactive | 86.2 | inactive | 100 | 100 | 43.2 | < 1 |  | < 1 | Active |  |
| COc1cccc2c1C(=O)c1c(O)c3c(c(O)c1C2=O)C[C@@](O)(C(=O)CO)C[C@@H]3O[C@H]1C[C@H](N)[C@H](O)[C@H](C)O1 [DOXORUBICIN] | > 25 | 43 | 3.5 | 10.4 | inactive | 0.6 | 1 | 16.8 |  |  |  |  | inactive |  |  |  | 8 |  |  |  | viability at 20 µM [3]: 43%; inhibition [5]: Active; viability at 20 µM [6]: 47%; viability at 16 µM [7]: 8% |
| Cc1ccc(S(=O)(=O)n2c(-c3ccccc3)c(C#CCO[C@H]3C[C@H](N)[C@@H](O)[C@H](C)O3)c3ccccc32)cc1 | 24.3 | < 1 | 5.8 | 11.6 | inactive | 7.3 | 7.7 | 4.7 | 100 | 49.7 | inactive | 103 | inactive | 100 | 100 | 92.8 | < 1 | inactive | < 1 | Active |  |
| CC[C@@]1(O)C(=O)OCc2c1cc1n(c2=O)Cc2cc3ccccc3nc2-1 |  |  |  |  |  |  |  |  |  |  | inactive |  | inactive |  |  |  |  |  |  |  |  |
| Cc1ccc(S(=O)(=O)n2c(-c3ccccc3)c(C#CCO[C@H]3C[C@H](N)[C@H](O)[C@H](C)O3)c3ccccc32)cc1 | 16.5 | < 1 | 5 | 10.2 | inactive | 6.3 | 5.9 | 4.8 | 100 | 47.9 | inactive | 101 | inactive | 100 | 100 | 80.1 | < 1 | inactive | < 1 | Active | Activity [29]: inactive; Activity [30]: inactive |
